From ChEMBL document CHEMBL1152585, “Identification of small molecule regulators of the nuclear receptor HNF4alpha based on naphthofuran scaffolds” (Bioorg Med Chem, 2009) come the findings set out here.

The structures appear in SMILES notation. pEC50, pIC50: −log10 of the molar value. Activity calls are given as the source filed them. The rule behind the calls is not given here. Bounds are passed on as bounds.

The target of assay [1] is T1, Hepatocyte nuclear factor 4-alpha (Homo sapiens) (UniProt P41235).
T1 sequence (whole entry): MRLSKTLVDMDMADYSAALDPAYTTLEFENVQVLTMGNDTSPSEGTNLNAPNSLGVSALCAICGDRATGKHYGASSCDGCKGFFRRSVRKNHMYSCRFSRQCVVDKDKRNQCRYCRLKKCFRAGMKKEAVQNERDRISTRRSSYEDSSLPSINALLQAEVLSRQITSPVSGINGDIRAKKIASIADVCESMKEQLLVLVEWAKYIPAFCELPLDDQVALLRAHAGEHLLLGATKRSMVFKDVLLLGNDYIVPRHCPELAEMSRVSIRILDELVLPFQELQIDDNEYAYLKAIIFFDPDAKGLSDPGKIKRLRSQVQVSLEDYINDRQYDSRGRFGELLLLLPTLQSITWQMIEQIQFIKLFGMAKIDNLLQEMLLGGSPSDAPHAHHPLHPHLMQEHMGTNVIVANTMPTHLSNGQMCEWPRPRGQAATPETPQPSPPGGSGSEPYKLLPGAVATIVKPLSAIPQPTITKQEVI
The experiment in a line: Agonist activity at human full length HNF4alpha nuclear receptor expressed in human HepG2/C3A cells co-transfected with LexADBD assessed as increase in transcriptional activity at 6.2 uM by beta-galactosidase one hybrid assay relative to control. The class given is functional, cell-based.

In assay [2] the target is T2, Hepatocyte nuclear factor 4-alpha (Homo sapiens, UniProt P41235).
T2 sequence (P41235 whole entry): T1 sequence (whole entry)
The experiment in a line: Agonist activity at human full length HNF4alpha nuclear receptor expressed in human HepG2/C3A cells co-transfected with LexADBD assessed as increase in transcriptional activity after 16 hrs by beta-galactosidase one hybrid assay. The class given is functional, cell-based. The gist of the method:
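Yeast one-hybrid with LexA DNA-binding domain fusions of HNF4α (full length, AF-1-deleted, or LBD lacking F domain). Increasing compound concentrations applied to yeast for 16 h, then β-galactosidase assay. EC50 taken from the dose–response curves.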

Assay [3] concerns the target T1, Hepatocyte nuclear factor 4-alpha (Homo sapiens). The experiment in a line: Stabilization of thermal denaturation-induced conformational change in human HNF4alpha nuclear receptor ligand binding domain assessed as change in transition temperature by thermofluor assay. In short, it runs like this: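 Human HNF4α LBD (aa 133–368), 6xHis-tagged, expressed in E. coli, purified under denaturing conditions, renatured and TEV-cleaved (apo). Protein at 0.3 mg/mL in 20 mM Tris-Cl pH 8.0, 100 mM NaCl, with 3× molar excess test compound and SYPRO Orange (20× working). Heated 20–90 °C at 1 °C/min. ΔTm = Tm − T0 against a water control; means of 3–6 independent experiments ± SE.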
A general note: DSF heats the sample and reads unfolding from a dye or from intrinsic fluorescence.

Assay [4] can be described thus: Cytotoxicity against human HepG2/C3A cells after 48 hrs by MTT assay. The class given is functional, cell-based.
The target of assay [5] is T1, Hepatocyte nuclear factor 4-alpha (Homo sapiens). The experiment in a line: Agonist activity at human full length HNF4alpha nuclear receptor expressed in human HepG2/C3A cells co-transfected with LexADBD assessed as increase in transcriptional activity at 12.5 uM by beta-galactosidase one hybrid assay relative to control. The class given is functional, cell-based.
The subject of assay [6] is HepG2/C3A. The experiment in a line: Enhancement of beta-galactosidase activity in human HepG2/C3A cells transfected with Gal4 assessed as increase in transcriptional activity after 16 hrs. The class given is functional, cell-based.
Assay [7] has as its system HepG2/C3A. The experiment in a line: Enhancement of beta-galactosidase activity in human HepG2/C3A cells transfected with LexACOUP-TFII assessed as increase in transcriptional activity after 16 hrs. The class given is functional, cell-based.
Assay [8] deals with HepG2/C3A. As to the kind of experiment: Enhancement of beta-galactosidase activity in human HepG2/C3A cells transfected with estrogen receptor assessed as increase in transcriptional activity after 16 hrs. The class given is functional, cell-based.
Assay [9] concerns the target T1, Hepatocyte nuclear factor 4-alpha (Homo sapiens). As to the kind of experiment: Agonist activity at human full length HNF4alpha nuclear receptor expressed in human HepG2/C3A cells co-transfected with LexADBD assessed as increase in transcriptional activity at 9.3 uM by beta-galactosidase one hybrid assay relative to control. The class given is functional, cell-based.

For assay [10] the target is unchanged. The experiment in a line: Agonist activity at AF1 deleted human HNF4alpha7 nuclear receptor expressed in human HepG2/C3A cells co-transfected with LexADBD assessed as increase in transcriptional activity after 16 hrs by beta-galactosidase one hybrid assay. Type of assay: functional, cell-based.
Assay [11] shares this target. The experiment in a line: Agonist activity at human HNF4alpha7 nuclear receptor LBDdetaF expressed in human HepG2/C3A cells co-transfected with LexADBD assessed as increase in transcriptional activity after 16 hrs by beta-galactosidase one hybrid assay. Type of assay: functional, cell-based.
For assay [12] the target is unchanged. As to the kind of experiment: Activation of HNFalpha transcriptional activity in human […] cells transfected with ApoCIII-luc assessed as activation of luciferase reporter gene after 24 hrs. Type of assay: cell-based. The gist of the method:
(§1)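 HepG2C3A cells seeded at 6 × 10⁴/well in DMEM, transfected 24 h later (JetPEI) with 800 ng total DNA: 250 ng ApoB-Luc or ApoCIII-Luc reporter, 250 ng β-galactosidase plasmid, HNF4α expression vector. Treated 24 h (DMSO 0.5% control). Luciferase read in lysate supernatant and normalised to β-gal (4-MUG fluorescence, ex 365/em 450 nm). Fold induction vs DMSO. At least three independent experiments, in triplicate.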
A general note: Reporter assays use an easily measured gene product as a stand-in for the process of interest.

Assay [13] has the same target. The experiment in a line: Agonist activity at human full length HNF4alpha nuclear receptor expressed in human HepG2/C3A cells co-transfected with LexADBD assessed as increase in transcriptional activity at 18.7 uM by beta-galactosidase one hybrid assay relative to control. Type of assay: functional, cell-based.
Assay [14] shares this target. The experiment in a line: Activation of HNFalpha transcriptional activity in human […] cells transfected with ApoB-luc assessed as activation of luciferase reporter gene after 24 hrs. Type of assay: cell-based. The gist of the method: as §1
For assay [15] the target is unchanged. The experiment in a line: Agonist activity at human full length HNF4alpha nuclear receptor expressed in human HepG2/C3A cells co-transfected with LexADBD assessed as increase in transcriptional activity at 100 uM by beta-galactosidase one hybrid assay relative to control. Type of assay: functional, cell-based.

`O=[N+]([O-])c1cc2c(ccc3cc(O)ccc32)o1`: the fold change (FC) in assay [1] was found to be 11.1. In [2], the pEC50 (as a rule, the EC50 on a negative log10 scale, so that one unit is a factor of ten) is 5.71. The ΔTm (as a rule, the change in melting temperature against a reference sample) in assay [3] is 0.84 °C. Moreover, in [4], the pIC50 (commonly the negative decadic logarithm of the IC50, by convention in mol/L) was 5.30.

Consider `O=[N+]([O-])c1oc2ccc3ccccc3c2c1CCO`, for which, in assay [2], the pEC50 is 5.91. For the same molecule, in assay [4], the pIC50 was 5.69. In addition, the fold change (FC) in [5] stood at 4.58.

Consider `O=[N+]([O-])c1cc2c(ccc3ccccc32)o1`, for which, in assay [2], the pEC50 is 5.68. This molecule had a pIC50 in [4] of 5.60. The fold change (FC) in assay [5] came to 4.46.

For the molecule `COc1cc2ccccc2c2cc([N+](=O)[O-])oc12`, the result in the assay with HepG2/C3A [6], in the assay with HepG2/C3A [7] and with HepG2/C3A [8] was inactive. For the same molecule, in [2], the pEC50 is 5.83. In [4], the pIC50 is 5.36. Besides, the fold change (FC) in assay [9] stood at 6.6.

`COc1ccc2c(ccc3oc([N+](=O)[O-])cc32)c1`: the outcome in assay [10] and in assay [11] was inactive. Moreover, in assay [2], the pEC50 was 5.59. For the same molecule, in [4], the pIC50 was 5.65. Moreover, the fold change (FC) in assay [9] came to 8.05.

`Cc1c([N+](=O)[O-])oc2ccc3ccccc3c12`: the Activity result in assay [12] and in assay [14] was “Dose-dependent effect” each time. The pEC50 in assay [2] was 5.89. In addition, the fold change (FC) in assay [13] was determined as 5.51. In assay [4], this molecule had a pIC50 of less than 5.30.

Turning to `COc1ccc2ccc3oc([N+](=O)[O-])cc3c2c1`, the negative-log EC50 (pEC50) in assay [2] was 5.63. Moreover, the pIC50 in [4] is 5.64. The fold change (FC) in [9] stood at 7.97.

In the case of `NC(=O)c1cc2c(ccc3ccccc32)o1`, the fold change (FC) in [15] is 2. Also, in assay [2], the pEC50 is less than 4.00. The pIC50 in [4] was less than 5.30.
